From PubChem BioAssay
TbMetRS inhib: T. brucei MetRS inhibitors, primary screen, biochemical, luminescence | methionyl-tRNA synthetase (Trypanosoma brucei brucei) | purified T. brucei MetRS, ATP depletion, Kinase-Glo luminescence | inhibition, % at 11.9 µM | 0.4% of 360,000 active;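 active means inhibition above a per-plate cutoff of the control wells' mean inhibition plus 3 SD, cut at about 5.5% in these data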;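 further: 0% = DMSO wells median and 100% = median of wells with control inhibitor compound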
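Material: T. brucei methionyl-tRNA synthetase, purified; reagent: substrates ATP, L-methionine and bulk Escherichia coli tRNA; dosing: 11.9 µM single point; timing: 15 min plus 2 h at 25 °C; detection: luminescence of leftover ATP; evaluation: % inhibition; control set: DMSO-only wells as low control; replicates: singlicate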
ADAM17 inh: ADAM17 inhibitors, primary screen, biochemical, QFRET; inhibition, % at 6.95 µM; 0.83% of 370,000 active; Disintegrin and metalloproteinase domain-containing protein 17 (Homo sapiens), P78536; recombinant ADAM17, EDANS/DABCYL FRET peptide cleavage; AID 720648, 2013;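 active means inhibition above the mean of compounds lying between control limits plus 3 SD, set per campaign, cut at about 8.5% in these data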;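 further: 0% = DMSO-only wells as the low control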
ADAM10 inh: human ADAM10 inhibitors, primary screen, biochemical, QFRET, HTS; Disintegrin and metalloproteinase domain-containing protein 10 (Homo sapiens), O14672; recombinant ADAM10, EDANS/DABCYL FRET peptide cleavage, 3 h; inhibition, % at 7 µM; 0.62% of 370,000 active;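 active means inhibition above a per-campaign cutoff equal to the mean of compounds falling between control-based bounds plus 3 SD, cut at about 20% in these data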;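 further: 0% = DMSO wells while the 100% control is not disclosed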
PLCb3 inh: human PLC-beta3 inhibitors, primary screen, biochemical, fluorescence; Purified PLC-beta3, fluorogenic substrate; inhibition, % at 12.2 µM; 0.18% of 370,000 active; AID 720704, 2013; in the data active means inhibition above about 11%;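 further: 0% = median of compound wells on plate and 100% = full blocker control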
PLCg1 inh: PLC-gamma1 enzyme inhibitors, primary screen, biochemical, fluorescence, purified enzyme | 1-phosphatidylinositol 4,5-bisphosphate phosphodiesterase gamma-1 (Homo sapiens), P19174 | fluorogenic substrate | inhibition, % at 12.2 µM | 0.84% of 370,000 active | AID 720700, 2013; in the data active means inhibition above about 9.5%
ADAM10 confirm: human ADAM10 inhibitors, confirmation, biochemical, QFRET, triplicate. shares compounds with ADAM10 inh. inhibition, % at 6.95 µM. ADAM10 QFRET peptide cleavage, EDANS fluorescence. 1% of 2,100 active;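 active means inhibition above about 20% chosen separately for each screening run, limit read from the data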;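 further: 0% = DMSO wells and 100% = marimastat wells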
ADAM17 ctr: ADAM17 inhibitors, counter-screen for ADAM10 exosite inhibitor project, biochemical, QFRET, high throughput | inhibition, % at 6.95 µM | shares compounds with ADAM10 inh | 0.5% of 2,100 active | ADAM17 QFRET peptide cleavage, EDANS fluorescence;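 active means mean triplicate inhibition above the solvent-only control wells' mean plus 3 SD, cut at about 12% in these data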;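 further: 0% = DMSO wells and 100% = marimastat wells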
* hit, by the source's call; i = inactive; / = not tested or not shown. Most compounds without a hit are left out; they make up all but 2.3% or so of the library.

SMILES	TbMetRS inhib	ADAM17 inh	ADAM10 inh	PLCb3 inh	PLCg1 inh	ADAM10 confirm	ADAM17 ctr
O=S(=O)(NCc1ccc(Cl)c(Cl)c1)c1cc(Cl)ccc1N1CC[C@@H](O)C1	/	8	21*	-5	-1	7	2
OC(CSc1c(Cl)cccc1Cl)CN1CCN(c2ccc(F)cc2)CC1 (configuration not stated)	-1	11*	21*	8	15*	2	1
CCOC(=O)[C@@]12CCC3=C1N(CCC3)C(=O)[C@H](CC(=O)NCCCCc1ccccc1)C2	/	-9	-16	-1	4	/	/
O=C(Nc1ccc(S(=O)(=O)N2CCCC2)cc1)c1c(F)cccc1F	0	-1	-4	-3	2	/	/
C=CCN1c2ccccc2[C@]23C[C@@H](C(=O)OC)N(C(=O)NC4CCCC4)C2=NC(C(=O)OC)=C(C(=O)OC)[C@H]13	0	10*	21*	5	4	3	1
O=C1COc2ccccc2C(c2nnnn2Cc2ccccc2)N1Cc1cccs1 (configuration not stated)	/	0	1	3	-1	/	/
CCOC(=O)N1CCN(C(=O)C[C@H]2C[C@@]3(C(=O)OC)C(=C[C@H](C4CCCC4)O[C@@H]3C)N(Cc3cccc4ccccc34)C2=O)CC1	/	8	24*	1	4	8	2
Cc1cccc(C)c1NC(=O)C(C1CC1)n1c(-c2ccc(-c3ccccc3)cc2)nc2ccccc21 (configuration not stated)	0	-7	-26	-32	-31	/	/
Cc1cc(C)c(S(=O)(=O)N(C)CC(=O)NCCCn2ccnc2)c(C)c1	-1	-4	-4	-7	-1	/	/
CN(CC(=O)NCc1ccc(F)cc1)CC(=O)Nc1ccc(Cl)c(C(F)(F)F)c1	0	5	23*	-6	3	0	0
O=C1[C@H]2[C@@H](c3ccc(F)cc3)N3C(=O)N(c4ccccc4)C(=O)[C@@]3(Cc3ccccc3)[C@H]2C(=O)N1C1CCCCC1	0	7	24*	3	2	1	1
CCN(CC)C(=O)Cn1c2ccccc2c2nc3n(c(=O)c21)CCS3	/	-45	-155	-1	3	/	/
Nc1nc(-c2ccc(Cl)cc2)c(S(=O)(=O)c2ccccc2)s1	-2	8	20*	-1	1	0	0
COC(=O)[C@]12C[C@H](CC(=O)NCC3CCCCC3)C(=O)N(Cc3ccco3)C1=C[C@H](C(C)C)O[C@@H]2C1CC1	/	-1	0	3	-1	/	/
Cc1cc(C)n(CC(O)Cn2c3ccc(Br)cc3c3cc(Br)ccc32)c(=O)n1 (configuration not stated)	-1	8	20*	1	2	6	2
COC(=O)[C@]12C[C@H](CC(=O)NCc3cccc4ccccc34)C(=O)N(Cc3ccco3)C1=C[C@H](COCc1ccccc1)O[C@@H]2C	/	7	22*	3	8	6	2
O=C(O)c1cccc(NC(=S)N/N=C/c2ccccc2OCc2ccc(Br)cc2)c1	2	-1	23*	-18	-8	3	1
COC(=O)c1ccc(NC(=O)COC(=O)CCC2CCCC2)cc1	0	4	5	-10	1	/	/
Cc1ccc2c(c1)NC(=O)[C@@]1(C)[C@@H](c3ccccc3)[C@H]3COc4ccccc4[C@@H]3N1C2=O	1	4	27*	-1	-2	10	3
COc1ccc(-c2nn(-c3ccccc3)cc2C(=O)NC2CCCCC2C)cc1 (configuration not stated)	0	-5	-7	-7	2	/	/
CC1=C(C(=O)N(C)C)CC(CC(=O)NCCc2ccccn2)C(=O)N1Cc1ccc(C(C)(C)C)cc1 (configuration not stated)	1	-3	-11	-3	-1	/	/
Fc1ccccc1Cc1noc(CN(Cc2ccccn2)CC2CCCO2)n1 (configuration not stated)	1	-5	-9	-16	5	/	/
CCOC(=O)C(/C=C(\C#N)C(=O)OCC)=C(/N)N1CCN(c2c(C)cccc2C)CC1	0	-6	-2	3	2	/	/
Cc1ccc(OCCSc2nc3ncnc(N)c3[nH]2)cc1	1	-2	-9	0	1	/	/
C[C@H]1COc2cc(Br)ccc2S(=O)(=O)N1Cc1cn(Cc2ccco2)nn1	/	-4	-7	0	-1	/	/
SMILES	TbMetRS inhib	ADAM17 inh	ADAM10 inh	PLCb3 inh	PLCg1 inh	ADAM10 confirm	ADAM17 ctr
Cc1ccc(S(=O)(=O)c2ccc(NC(=O)c3c(F)cccc3F)cc2)cc1	0	7	24*	-3	0	0	1
COC(=O)[C@]12C[C@H](CC(=O)NCCCCc3ccccc3)C(=O)N(Cc3ccc4c(c3)OCO4)C1=C[C@H](C(C)C)O[C@@H]2C1CC1	/	6	21*	0	3	6	3
CSc1ccccc1C(=O)NCCOc1cccc(C)c1	-1	-2	-1	-6	-1	/	/
COc1cc(S(=O)(=O)N2CCOCC2)ccc1NC(=O)COC(=O)CC12CC3CC(CC(C3)C1)C2	0	8	29*	1	0	2	1
CCCOC(=O)c1ccc(Oc2c(-c3ccc(O)cc3O)n[nH]c2C)cc1	0	6	22*	-2	-1	3	2
COc1ccc(/[N+]([O-])=C/c2ccoc2)cc1	0	3	-13	-1	-1	/	/
CC(C)C[C@H](NC(=O)c1nc[nH]c1C(=O)NC(c1ccccc1)c1ccccc1)C(=O)OCc1ccccc1	0	7	23*	7	4	17	6
COc1ccc(CN(C)CC(=O)NC(=O)NC2CCCCC2)cc1	-1	-3	21*	-2	4	0	0
Cc1ccc2oc(=O)c(/C=C(\O)C(C)(C)C)nc2c1	0	2	-7	1	0	/	/
CCNC(=O)C1CCCN(C(=O)c2cccc(C(F)(F)F)c2)CC1 (configuration not stated)	0	-1	2	-2	0	/	/
FC(F)(F)c1nc(-c2ccncc2)ncc1-c1nnnn1-c1ccccc1	-1	-1	-3	2	2	/	/
O=c1[nH]c(C2CCN(S(=O)(=O)/C=C/c3ccccc3)CC2)nc2c1nnn2Cc1ccc(F)cc1	0	8	29*	-3	5	2	2
COc1cc(NC(=O)C/C(C)=N/NC(=O)c2cccs2)c(OC)cc1Cl	0	15*	28*	0	4	0	1
COc1cccc(-c2cc3nc4c(c(N5CCC6(CC5)OCCO6)n3n2)CCC4)c1	0	-3	-21	-87	-72	/	/
Cc1cnn(CCC(=O)NNC(=S)Nc2cccc(Cl)c2)c1	0	7	10	4	-1	/	/
O=C(N[C@@H](Cc1ccccc1)C(=O)OCc1ccccc1)c1nc[nH]c1C(=O)NCc1ccccc1	0	8	21*	1	2	7	2
